The text below walks through data of ChEMBL document CHEMBL1123788, “Synthesis and antitumor activity of tropolone derivatives. 5” (J Med Chem, 1987).

Test [1] in a line: In vitro inhibition of KB cell growth. To be noted: Homo sapiens. Format: functional, cell-based.
The subject of test [2] is P388. The test is described as follows: In vivo antitumor activity against leukemia P388 in mice at 400 mg/kg dosage administered intraperitoneally once a day for 1 and 5 days; compound is inactive. Format: functional, organism-based. Details: dose 400 mg/kg. The following applies: Mus musculus. Summed up: (§1)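 Mice bearing P388 leukemia were given the compound intraperitoneally once daily for 1 and 5 days, at doses of 0.6 to 400 mg/kg; single-dose screens were run at 400 mg/kg. Antitumor activity is reported as T/C, %.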

Test [3] relates to P388. The test is described as follows: In vivo antitumor activity against leukemia P388 in mice at 100 mg/kg dosage administered intraperitoneally once a day for 1 and 5 days. The format is functional, Mus musculus. To be noted: route intraperitoneal. Summed up: as §1
Test [4] deals with P388. The test can be described thus: In vivo antitumor activity against leukemia P388 in mice at 200 mg/kg dosage administered intraperitoneally once a day for 1 and 5 days. The format is functional, Mus musculus. To be noted: route intraperitoneal. Summed up:
as §1

Test [5] has as its system P388. The test is described as follows: In vivo antitumor activity against leukemia P388 in mice at 400 mg/kg dosage administered intraperitoneally once a day for 1 and 5 days. The format is functional, Mus musculus. To be noted: route intraperitoneal. In short, it runs like this:
as §1

Test [6] has as its system P388. The test can be described thus: In vivo antitumor activity against leukemia P388 in mice at 0.6 mg/kg dosage administered intraperitoneally once a day for 1 and 5 days. Format: functional, Mus musculus. To be noted: route intraperitoneal. Summed up:
as §1

Test [7] concerns P388. The test can be described thus: In vivo antitumor activity against leukemia P388 in mice at 2.5 mg/kg dosage administered intraperitoneally once a day for 1 and 5 days. The format is functional, Mus musculus. To be noted: route intraperitoneal. In short, it runs like this:
as §1

For test [8], the system named is P388. The test can be described thus: In vivo antitumor activity against leukemia P388 in mice at 5 mg/kg dosage administered intraperitoneally once a day for 1 and 5 days. The following applies: route intraperitoneal. Format: functional, Mus musculus. In short, it runs like this:
as §1

The test system of test [9] is P388. The test is described as follows: In vivo antitumor activity against leukemia P388 in mice at 50 mg/kg dosage administered intraperitoneally once a day for 1 and 5 days. The following applies: route intraperitoneal. The format is functional, Mus musculus. In short, it runs like this: as §1

In brackets after ≈: the same amount, converted by molar mass. Activity calls are given as the source filed them. No cut-off for these calls is given here.

The IC50 is the concentration at which inhibition is half-maximal. Read a high IC50 as lower potency. What is called T/C is the ratio of treated to control. Consider `COc1ccc(C(c2ccc(C(C)C)cc(S)c2=O)c2ccc(C(C)C)cc(S)c2=O)cc1`, for which half-maximal inhibition in [1] (IC50) required 5.3 µg/mL (≈ 11.1 µM). The T/C result in [2] is “inactive”.

For the compound `COc1ccc(C(c2ccc(C(C)C)cc(=O)c2O)c2ccc(C(C)C)cc(OC)c2=O)cc1` (centres undefined), the results for the T/C in test [3], in [4] and in [5] were 133%, 148% and 60%, respectively. Also, half-maximal inhibition in test [1] (IC50) was put at 1.7 µg/mL (≈ 3.69 µM).

`COc1ccc(C(c2ccc(C(C)C)cc(=O)c2OC)c2ccc(C(C)C)cc(OC)c2=O)cc1` (centres undefined): in [1], 5.4 µg/mL (≈ 11.4 µM) corresponded to half-maximal inhibition (IC50). In addition, the T/C entry in test [2] is “inactive”.

`COc1ccc(C(c2ccc(C(C)C)cc(=O)c2O)c2ccc(C(C)C)cc(=O)c2O)cc1`: in [1], half-maximal inhibition (IC50) required 0.5 µg/mL (≈ 1.12 µM). In addition, the T/C in test [6] is given as 127%; in [7], 134%; in test [8], 173%.

Turning to `COc1ccc(C(c2ccc(C(C)C)cc(=O)c2OC)c2ccc(C(C)C)cc(=O)c2OC)cc1`, the T/C result in test [2] was “inactive”.

Take `CNc1cc(C(C)C)ccc(C(c2ccc(OC)cc2)c2ccc(C(C)C)cc(=O)c2O)c1=O` (centres undefined): the IC50 in [1] amounted to 50 µg/mL (≈ 109 µM). Further, in test [2], the T/C entry is “inactive”.

The compound `COc1ccc(C(c2ccc(C(C)C)cc(OC)c2=O)c2ccc(C(C)C)cc(OC)c2=O)cc1` returned an IC50 in test [1] of 23.5 µg/mL (≈ 49.5 µM). For the same compound, in [2], the T/C entry was “inactive”.

`C/N=c1\cc(C(C)C)ccc(C(c2ccc(OC)cc2)c2ccc(C(C)C)cc(NC)c2=O)c1O` (centres undefined) yielded a half-inhibitory concentration (IC50) in test [1] of 100 µg/mL (≈ 212 µM). The T/C result in test [2] is “inactive”.

For `CCOC(c1ccc(OC)cc1)c1ccc(C(C)C)cc(=O)c1O` (centres undefined), the T/C worked out at 140% in test [3], 128% in [4], 119% in test [9] and 140% in test [5]. For the same compound, the IC50 in test [1] was found to be 0.5 µg/mL (≈ 1.52 µM).
